Source: PubChem (several laboratories)
Sampled rows, rich in hits. Any-hit rate of the full collection: about 2.1%.
Mot1-301 SUMO: blocks SUMOylation pathway, rescuing yeast Mot1-301 growth; S. cerevisiae Mot1-301 growth rescue, ATP luminescence, 38.5C; percent above DMSO median, 100 means doubled; 1% of 320,000 active; growth rescue, % at 18.8 µM;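 active = every valid replicate shows activation above 250% relative to neutral control wells; inactive = the rest, any valid replicate at or below 250%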;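 note: OY570 slx delta 5 strain wells were the positive control but not used for scaling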
UCH37 DUB inh: human UCH37 deubiquitinating enzyme inhibition; AID 588478; 0.33% of 330,000 active; purified proteasome/UCH37, Ub-AMC cleavage fluorescence; inhibition, % (no concentration beside the values); Q9Y5K5;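 active = mean inhibition over replicate wells above about 20%, limit read from the data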;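 note: 0% = compound-free wells with enzyme and 100% = wells lacking proteasome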
Target sequence (Q9Y5K5 whole entry, looked up): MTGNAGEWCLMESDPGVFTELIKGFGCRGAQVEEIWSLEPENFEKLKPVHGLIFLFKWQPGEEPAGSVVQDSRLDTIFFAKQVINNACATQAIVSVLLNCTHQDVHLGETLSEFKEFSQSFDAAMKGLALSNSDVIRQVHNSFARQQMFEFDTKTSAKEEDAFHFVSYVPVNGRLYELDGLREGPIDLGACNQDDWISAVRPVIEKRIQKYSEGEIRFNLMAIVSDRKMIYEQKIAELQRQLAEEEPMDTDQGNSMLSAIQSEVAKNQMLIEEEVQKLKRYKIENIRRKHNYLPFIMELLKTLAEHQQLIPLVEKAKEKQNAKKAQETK
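Material: human UCH37 enzyme supplied as purified proteasome complex / Amount: 0.15 nM proteasome as dispensed / Buffer or medium: pH 7.4 Tris-HCl (50 mM) with ovalbumin, ATP-MgCl2, DTT / Times: preincubation 30 min, reaction 25 min, room temperature / Technique: AMC fluorescence from Ub-AMC cleavage, excitation 355 nm, emission 460 nm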
Efflux pump mplx: blocks antifungal efflux pumps in multiplex yeast assay. S. cerevisiae Candida pump triplex, Nile Red efflux. inhibition, % at 10 µM. 0.44% of 330,000 active. AID 485275;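 active = plate passing quality check with inhibition over a set limit, or well fluorescence over plate mean plus 4 SD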;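 note: Nile Red retained in pooled yeast measured as flow cytometry median fluorescence; 0% = buffer negative control and 100% = Enniatin B positive control; higher means more Nile Red kept so more efflux inhibition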
cardiac RTF act: cardiac RTF calcium sensitization. IANBD-labeled TnC RTF fluorescence at EC20 calcium; 0% EC20 calcium, 100% full calcium. 0.24% of 340,000 active. P19429+P45379. AID 493008. activation, % at 7.2 µM;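 active = activation above the mean over all tested compounds plus 3 SD, cut at about 30% in these data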;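 note: rise in fluorescence read as greater calcium sensitivity of cardiac thin filaments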
RTF Ca sens inh: cardiac RTF calcium desensitization | P19429+P45379 | IANBD-labeled cardiac RTF, Ca2+ fluorescence | inhibition, % at 7.15 µM | 0.12% of 340,000 active | AID 493244;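 active = inhibition above the mean inhibition of all tested compounds plus 3 SD, cut at about 17% in these data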;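 note: assay run at fixed EC70 calcium of 1.6 mM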
ARNT-TACC3 inh: disruptors of human ARNT/TACC3 interaction; inhibition, % at 9.99 µM; 0.66% of 390,000 active; AlphaScreen His-ARNT PAS-B/GST-TACC3 binding, luminescence; TACC3 fragment carries E629A point mutation; Q9Y6A5;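 active = mean inhibition of replicates at least 50% and at least half of replicates each reaching 50%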;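 note: 0% = complete ARNT plus TACC3 wells and 100% = ARNT alone without TACC3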
* hit, by the source's call; i = inactive; · = not tested or not shown; + = active, no number.

SMILES	Mot1-301 SUMO	UCH37 DUB inh	Efflux pump mplx	cardiac RTF act	RTF Ca sens inh	ARNT-TACC3 inh
CCCOC(=O)C(C)=NNC(=O)c1ccco1	·	1.0	·	·	·	·
Cc1ccc(C(=O)NCCCNC(=O)COc2ccc(C)c(C)c2)cn1	288.6*	4.0	0.1	-3.8	-19.4	1.9
CC1=C/C(=C(/c2cc(C)c(O)c(Br)c2)c2ccccc2S(=O)(=O)O)C=C(Br)C1=O	-45.3	8.1	0.0	-2.5	1.3	49.0*
Cc1cccc(OCC(=O)NN=Cc2cc([N+](=O)[O-])ccc2N2CCOCC2)c1	·	4.1	·	·	·	·
C/C(=N\NC(=O)c1cc(-c2cccs2)nc2ccccc12)c1ccccn1	18.1	·	-0.1	4.0	-6.7	72.5*
C[C@H]1CN([C@@H](C)CO)C(=O)Cc2cc(NC(=O)C3CC3)ccc2O[C@H]1CN(C)Cc1ccc(Cl)c(Cl)c1	·	·	·	·	·	46.0*
COc1ccc(-n2nc3c(N4CCC(C(=O)NCc5ccco5)CC4)nnc(C)c3c2C)cc1	-0.6	-17.9	-0.4	29.7*	-1.9	3.1
O=C1CSC(=S)N1/N=C/c1cc(Br)ccc1O	-17.2	·	0.3	·	·	·
N=C1/C(=C\c2coc3ccccc3c2=O)C(=O)N=C2SC(c3ccncc3)=NN12	-26.6	-8.5	0.0	91.6*	-170.6	-5.8
CC(=O)/C(N=Nc1ccc(C(=O)O)cc1[N+](=O)[O-])=C(\C)O	-3.1	16.5	0.1	6.5	4.7	·
O=c1oc2ccccc2c2nccnc12	323.9*	0.3	0.3	7.0	2.0	4.9
CCOC(=O)c1cc(-c2ccc(C)o2)nn1CCC#N	346.6*	-0.8	0.0	-2.5	-0.6	3.4
O=C(Oc1c(Cl)cc(Cl)c2cccnc12)c1cccs1	113.9	5.5	-0.1	1.6	-17.1	0.6
CCCCN(C)Cc1c(C)[nH]c2ccccc2c1=O	160.0	-1.1	0.2	0.2	-13.9	-3.3
Cc1ccc(C=NNC(=O)c2ccc(OC3CCCC3)cc2)o1	·	3.1	·	·	·	·
O=C(Nc1ccccc1F)C(=Cc1sc(N2CCOCC2)nc1-c1ccccc1)C(=O)Nc1ccccc1F	127.2	1.9	-0.1	30.4*	-9.2	-8.7
COc1ccc(C(=O)c2sc3nc(C)cc(-c4cccs4)c3c2N)cc1OC	56.3	-2.7	0.0	44.5*	-56.6	-10.9
N#CCC(=O)NN=Cc1c2ccccc2cc2ccccc12	·	6.0	·	·	·	·
Cc1n[nH]c(=S)n(NC(=O)/C=C/C(=O)Nn2c(=S)[nH]nc(C)c2=O)c1=O	·	-2.0	·	-1.9	-14.0	65.6*
Cc1ccsc1C=NNC(=O)CNC(=O)c1ccccc1	·	3.9	·	·	·	·
Cc1ccc(OCCOc2ccc(Br)cc2C=NNC(N)=O)cc1	·	2.2	·	·	·	·
O=C(O)c1ccccc1-c1ccccc1C(=O)Nc1ccc2c(c1)[nH]c(=O)c1ccccc12	-4.0	3.5	0.1	3.3	-8.5	47.0*
CCn1cc(C(=O)O)c(=O)c2cc(F)c(N/N=C/c3ccccc3[N+](=O)[O-])cc21	668.8*	·	-0.1	-15.3	-2.0	13.0
O=C(C[n+]1ccc(/C=C/c2ccccc2)cc1)c1ccc2c(c1)OCCO2	2.3	·	-0.2	-1.3	2.2	7.8
COc1ccccc1CC(=O)Nc1ccccc1O	2.0	0.4	-0.1	-6.6	-7.7	-13.7
SMILES	Mot1-301 SUMO	UCH37 DUB inh	Efflux pump mplx	cardiac RTF act	RTF Ca sens inh	ARNT-TACC3 inh
Cc1cccc(NN=C2COC(C)(C)CC2=O)c1	·	8.3	·	·	·	·
COC(=O)C1(c2ccccc2)NC(c2ccc(O)cc2)C2C(=O)N(c3ccc4c(c3)OCO4)C(=O)C21 (stereo not drawn)	259.5*	4.3	0.0	5.4	-5.8	2.3
NC(=O)Nn1c(CCC(=O)O)ccc1-c1ccc(F)cc1	349.2*	3.3	-0.2	4.6	-2.0	2.4
CN(C)/C=C1\C=C2C(=O)c3ccccc3N2C1=O	4.9	·	0.4	+	i	-14.3
COc1ccc(OCC(=O)NN=C(C)Cc2ccccc2)cc1	·	3.3	·	·	·	·
Cc1cc(NN=Cc2ccco2)c2ccccc2n1	·	-13.7	·	·	·	·
COc1ccc(NC(=S)NNC(=O)c2nnn(-c3ccccc3)c2C)cc1	-3.2	·	0.0	5.7	-22.9	61.9*
COc1ccccc1C=NNC(=O)c1c(-c2ccccc2)noc1C	·	3.9	·	·	·	·
Cc1ccc2nc(Cl)c(C=NNc3ccc(C(=O)O)cc3)cc2c1	·	6.3	·	·	·	·
Cc1[nH]c2ccccc2c1C=NNC(=O)c1cc(-c2ccncc2)nc2ccccc12	·	6.0	·	·	·	·
O=C(Cn1c(-c2ccccn2)nc2ccccc21)NN=Cc1ccccn1	·	2.6	·	·	·	·
CC(=NNC(=O)c1c(Cl)c(C)nn1C)c1cccc(NC(=O)COc2ccccc2)c1	·	-51.7	·	·	·	·
O=C(NC(=S)Nc1ccc(S(=O)(=O)N2CCCCC2)cc1)c1cccs1	333.5*	-0.5	0.3	2.4	-2.2	24.0
COc1ccc(C(=O)O)c(OC)n1	313.3*	-3.2	0.1	-0.6	1.6	-10.8
CC(=N/N=C1/NC(=O)CC(C(=O)O)S1)c1ccccc1 (stereo not drawn)	·	6.5	·	·	·	·
C[C@H](CO)N1C[C@H](C)[C@@H](CN(C)Cc2ccc(Oc3ccccc3)cc2)Oc2ccc(NC(=O)Nc3cccc4ccccc34)cc2CC1=O	·	·	·	·	·	76.4*
O=C1CSC(=S)N1N=Cc1ccc(Cl)s1	·	·	·	-7.4	-3.5	61.2*
COc1ccccc1/C=C\C(=O)NCC(=O)NN=Cc1ccc(O)cc1O	·	0.8	·	·	·	·
O=S(=O)([N-]c1nc2ccccc2nc1-[n+]1ccccc1)c1ccccc1	-4.1	3.1	0.6	5.2	5.2	-0.2
O=C(CNC(=O)c1cccs1)N/N=C/c1ccc(O)cc1O	-9.5	·	-0.1	-7.0	-10.2	70.4*
COc1ccc(N(C(=O)c2snc(C(N)=O)c2N)C(C(=O)NC2CCCCC2)c2ccc(F)cc2)c(OC)c1 (stereo not drawn)	47.4	-154.4	0.3	-4.5	1.7	0.4
COc1cc(C=NNc2nc(C)nc3c2cnn3-c2ccccc2)ccc1O	·	-58.8	·	·	·	·
N/C(=N\OC(=O)c1cccs1)C1(c2ccc(Cl)cc2Cl)CC1	42.6	·	0.1	2.4	-5.9	-1.9
CC(=O)[C@@]1(O)CC[C@H]2[C@@H]3CCC4=CC(=O)CC[C@]4(C)[C@H]3CC[C@@]21C	20.3	0.9	0.7	2.0	-7.9	-0.7
O=C(NN=CC1CC=CCC1)c1ccc(Br)o1 (stereo not drawn)	·	2.2	·	·	·	·
CC(=O)N(C)C[C@@H]1Oc2cc(-c3ccc(C#N)cc3)ccc2S(=O)(=O)N([C@H](C)CO)C[C@@H]1C	·	·	·	·	·	+
O=C(c1ccc(COc2ccc(Cl)cc2)o1)N1CCN(Cc2ccc3c(c2)OCO3)CC1	402.3*	5.2	0.3	3.5	-0.3	-10.5
c1ccc(N2CCN(c3nc(-c4cccs4)nc4ccccc34)CC2)cc1	825.4*	-22.5	0.0	-5.5	-10.2	·
CC1(C)Oc2ccc3ccc(=O)oc3c2C(C=NO)C1=O (stereo not drawn)	·	-11.8	·	·	·	·
COc1cc(C(=O)Oc2ccccc2C=NNC(=O)c2ccc(C)cc2)cc(OC)c1OC	·	-2.6	·	·	·	·
